Reference: ChEMBL document CHEMBL1782051, “Synthesis and biological evaluation of novel gamma-carboline analogues of Dimebon as potent 5-HT6 receptor antagonists” (Bioorg Med Chem Lett, 2009)
pEC50, pIC50: −log10 of the molar value.

How the values were obtained:
[1] = biological target: 5-hydroxytryptamine receptor 6 (Homo sapiens, UniProt P50406); assay: Antagonist activity at human recombinant 5-HT6 receptor expressed in HEK293 cells assessed as inhibition of serotonin-induced intracellular cAMP accumulation by LANCE technique; type: functional, cell-based; settings: for pIC50: read-out: IC50; for IC50: hek293
Chain of 5-hydroxytryptamine receptor 6 (P50406 whole entry): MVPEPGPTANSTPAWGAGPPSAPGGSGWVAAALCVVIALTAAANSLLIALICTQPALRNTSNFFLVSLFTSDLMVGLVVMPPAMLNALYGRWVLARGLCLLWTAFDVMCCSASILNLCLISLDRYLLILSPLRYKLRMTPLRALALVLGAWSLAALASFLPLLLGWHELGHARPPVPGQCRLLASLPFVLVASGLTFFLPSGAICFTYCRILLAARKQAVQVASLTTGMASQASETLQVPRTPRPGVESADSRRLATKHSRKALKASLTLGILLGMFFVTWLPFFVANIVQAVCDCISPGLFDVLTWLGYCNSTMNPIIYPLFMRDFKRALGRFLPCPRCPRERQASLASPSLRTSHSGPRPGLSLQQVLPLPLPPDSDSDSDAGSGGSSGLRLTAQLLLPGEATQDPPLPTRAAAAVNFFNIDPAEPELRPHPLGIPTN
Summary of the method: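 Cells continuously express recombinant human 5-HT6 receptors. Serotonin stimulation raises intracellular cyclic AMP, which was monitored continuously by LANCE technology. Read-out was inhibition of the serotonin-dependent cAMP response.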

[2] = biological target: T1, Histamine H1 receptor (Homo sapiens, UniProt P35367); assay: Antagonist activity at human histamine H1 receptor in SK-N-SH cells assessed as inhibition of histamine-induced calcium level increase during phase-1 compound incubated before histamine addition by Fura-2 based fluorometric assay; type: functional, cell-based
T1 sequence (P35367 whole entry): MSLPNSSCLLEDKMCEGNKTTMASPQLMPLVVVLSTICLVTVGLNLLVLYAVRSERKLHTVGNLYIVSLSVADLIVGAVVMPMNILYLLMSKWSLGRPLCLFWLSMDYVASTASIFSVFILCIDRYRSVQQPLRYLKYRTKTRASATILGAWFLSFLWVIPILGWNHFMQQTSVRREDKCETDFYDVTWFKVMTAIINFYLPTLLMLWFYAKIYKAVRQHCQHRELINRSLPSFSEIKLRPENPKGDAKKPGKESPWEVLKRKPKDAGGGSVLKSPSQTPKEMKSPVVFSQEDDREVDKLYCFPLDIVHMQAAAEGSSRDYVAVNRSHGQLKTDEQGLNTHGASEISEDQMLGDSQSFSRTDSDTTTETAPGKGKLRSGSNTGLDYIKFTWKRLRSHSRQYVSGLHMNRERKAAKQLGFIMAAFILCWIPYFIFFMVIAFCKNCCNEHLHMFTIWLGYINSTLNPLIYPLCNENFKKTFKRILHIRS
Summary of the method: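 H1 receptor Ca-dependent signalling was measured in SK-N-SH cells as blockade of histamine-induced calcium flow in phase-I. IC50 values were reported.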

[3] = biological target: T1, Histamine H1 receptor; assay: Antagonist activity at human histamine H1 receptor in SK-N-SH cells assessed as inhibition of histamine-induced calcium flow during phase-II compound dosed after histamine addition by Fura-2 based fluorometric assay; type: functional
[4] = biological target: Acetylcholinesterase (Homo sapiens, UniProt P22303); assay: Inhibition of AChE
Chain of Acetylcholinesterase (P22303 whole entry, the tested form may be a part): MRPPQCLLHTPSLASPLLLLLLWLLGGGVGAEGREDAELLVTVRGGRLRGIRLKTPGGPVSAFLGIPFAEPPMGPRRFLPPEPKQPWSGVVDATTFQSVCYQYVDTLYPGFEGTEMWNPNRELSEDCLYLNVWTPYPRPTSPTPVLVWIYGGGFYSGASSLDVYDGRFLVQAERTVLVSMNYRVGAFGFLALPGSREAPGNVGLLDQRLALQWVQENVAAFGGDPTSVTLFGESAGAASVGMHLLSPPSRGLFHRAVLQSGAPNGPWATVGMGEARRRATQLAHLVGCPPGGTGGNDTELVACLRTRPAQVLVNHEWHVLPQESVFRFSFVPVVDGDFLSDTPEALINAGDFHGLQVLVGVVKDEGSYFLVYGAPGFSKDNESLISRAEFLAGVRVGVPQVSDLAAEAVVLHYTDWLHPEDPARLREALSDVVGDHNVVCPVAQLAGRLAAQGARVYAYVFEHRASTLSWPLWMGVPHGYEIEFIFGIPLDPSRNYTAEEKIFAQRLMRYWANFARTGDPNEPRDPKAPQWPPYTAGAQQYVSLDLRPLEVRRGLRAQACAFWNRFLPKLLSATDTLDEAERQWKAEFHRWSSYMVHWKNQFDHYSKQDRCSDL

[5] = Neuroprotective activity in cerebellum cell culture assessed as protection against beta-amyloid fragment Abeta (25-35)-induced neurotoxicity; type: functional, tissue-based
[6] = biological target: Cholinesterase (Homo sapiens, UniProt P06276); assay: Inhibition of BuChE
Chain of Cholinesterase (P06276 whole entry): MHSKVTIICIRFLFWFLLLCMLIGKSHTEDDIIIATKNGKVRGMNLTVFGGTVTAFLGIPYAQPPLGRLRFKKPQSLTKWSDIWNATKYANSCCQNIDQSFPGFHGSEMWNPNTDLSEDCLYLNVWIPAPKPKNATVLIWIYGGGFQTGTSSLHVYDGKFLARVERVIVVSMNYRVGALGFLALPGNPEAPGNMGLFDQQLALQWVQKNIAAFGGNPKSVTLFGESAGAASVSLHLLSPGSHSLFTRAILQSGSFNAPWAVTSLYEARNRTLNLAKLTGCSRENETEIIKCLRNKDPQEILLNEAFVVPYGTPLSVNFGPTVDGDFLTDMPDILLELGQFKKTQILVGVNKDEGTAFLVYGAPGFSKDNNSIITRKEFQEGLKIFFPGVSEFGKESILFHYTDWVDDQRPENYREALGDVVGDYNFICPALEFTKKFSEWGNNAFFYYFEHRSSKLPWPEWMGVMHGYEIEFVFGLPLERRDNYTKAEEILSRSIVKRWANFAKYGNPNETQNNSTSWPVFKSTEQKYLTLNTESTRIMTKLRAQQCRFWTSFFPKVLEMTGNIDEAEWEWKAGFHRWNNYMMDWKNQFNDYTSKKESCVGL

[7] = biological target: Glutamate NMDA receptor (Rattus norvegicus) (UniProt P35439+Q00959+Q00960+Q00961+Q62645+Q8VHN2+Q9R1M7); assay: Inhibition of NMDA receptor in rat brain cortical neurons assessed as blocking of NMDA-induced currents; type: tissue-based
[8] = Inhibition of L-type calcium channel

Row | SMILES | pIC50 [1] | pIC50 [2] | pIC50 [3] | other results
1 | CN1CCc2c(c3cc(Br)ccc3n2CCc2ccccn2)C1 | 5.98 | 6.92 |  | 
2 | CN1CCc2c(c3cc(C(=O)O)ccc3n2CCc2ccncc2)C1 | < 5.00 | < 5.00 |  | 
3 | CN1CCc2c(c3ccccc3n2CCc2ccncc2)C1 | 5.05 | 6.92 | 6.30 | 
4 | Cc1ccc2c(c1)c1c(n2CCc2ccccn2)CCN(C)C1 | 6.07 | 6.30 | 5.00 | 
5 | CN1CCc2c(c3cc(C#N)ccc3n2CCc2ccccn2)C1 | 5.13 | 5.89 |  | 
6 | CN1CCc2c(c3cc(C(F)(F)F)ccc3n2CCc2ccccn2)C1 | 5.80 | 6.25 | 5.80 | 
7 | COc1ccc2c(c1)c1c(n2CCc2ccccn2)CCN(C)C1 | 5.08 | 5.33 |  | 
8 | Cc1ccc2c(c1)c1c(n2CCc2cccnc2)CCN(C)C1 | 6.36 | 6.30 | 5.50 | 
9 | Cc1ccc2c(c1)c1c(n2CCc2ccccn2)CCN(C2CCN(C)CC2)C1 |  | < 5.00 |  | IC50 [1]: Not Active
10 | COc1ccc2c(c1)c1c(n2CCc2ccncc2)CCN(C)C1 | 5.36 | 6.41 |  | 
11 | CN1CCc2c(c3cc(F)ccc3n2CCc2ccncc2)C1 | 5.49 | 6.92 | 6.33 | 
12 | CN1CCc2c(c3ccccc3n2CCc2ccccn2)C1 | 4.80 | 5.74 | 6.03 | 
13 | CN1CCc2c(c3cc(F)ccc3n2CCc2cccnc2)C1 | < 5.00 | 6.19 | 6.03 | 
14 | Cc1ccc2c(c1)c1c(n2CCc2cccnc2)CCN(C2CCN(C)CC2)C1 |  | 5.55 |  | IC50 [1]: Not Active
15 | Cc1ccc2c(c1)c1c(n2CCc2ccc(C)nc2)CCN(C)C1 [LATREPIRDINE] | 6.05 | 6.80 | 5.80 | pIC50 [4]: 4.35; pEC50 [5]: 4.60; pIC50 [6]: 5.10; ED50 [7]: 42 µM; pIC50 [8]: 4.24
16 | Cc1ccc2c(c1)c1c(n2CCc2ccncc2)CCN(C2CCN(C)CC2)C1 |  | 5.12 |  | IC50 [1]: Not Active
17 | Cc1ccc2c(c1)c1c(n2CCc2ccncc2)CCN(C)C1 | 6.43 | 6.80 | 5.40 | 
18 | CN1CCc2c(c3cc(C(F)(F)F)ccc3n2CCc2cccnc2)C1 | 5.24 | < 5.00 |  | 
19 | CN1CCc2c(c3ccccc3n2CCc2cccnc2)C1 | 5.22 | 7.00 | 6.39 | 
20 | CN1CCc2c(c3cc(-c4cccnc4)ccc3n2CCc2ccccn2)C1 | 4.36 | 5.15 |  | 
21 | Cc1ccc(CCn2c3c(c4cc(F)ccc42)CN(C)CC3)cn1 | 4.97 | 6.96 | 6.14 | 
22 | CN1CCc2c(c3cc(F)ccc3n2CCc2ccccn2)C1 | 5.53 | 6.03 | 6.21 | 
23 | CN1CCc2c(c3cc(C(F)(F)F)ccc3n2CCc2ccncc2)C1 | 5.19 | 6.66 |  | 
24 | Cc1ccc2c(c1)c1c(n2CCc2cnccn2)CCN(C)C1 | 5.69 | 6.49 | 5.10 | 
